This is an account of results in paper PMC4277818 (Molecular imaging and biology : MIB : the official …, 2012).

The assay relates to TRAP5b. Description: Serum TRAP5b solid-phase immunoassay. Type of assay: in vivo, C57BL/6 mice. The note with it: 0.3 mg/kg RANKL twice a day for 10 days; PET/CT imaging study, n=4. The essentials:
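Male C57BL/6 mice (~23 g) got RANKL s.c. in the nape in 50 μL saline, twice a day for 10 days, under brief isoflurane; controls got vehicle. Blood was taken by submandibular venous puncture before biodistribution or at sacrifice. Serum was spun at 10,000 rpm for 5 min at 4°C and stored at −20°C. Osteoclastic TRAP5b was measured by solid-phase immunoassay. P<0.05 was significant.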

B1: RANKL: receptor activator of nuclear factor κB ligand, cytokine stimulating osteoclastogenesis; provided by Amgen (protein, UniProt O14788 140-317, looked up)
Tumor necrosis factor ligand …: IRAEKAMVDGSWLDLAKRSKLEAQPFAHLTINATDIPSGSHKVSLSSWYHDRGWAKISNMTFSNGKLIVNQDGFYYLYANICFRHHETSGDLATEYLQLMVYVTKTSIKIPSSHTLMKGGSTKYWSGNSEFHFYSINVGGFFKLRSGEEISIEVSNPSLLDPDQDATYFGAFKVRDID
With B1, the “increase of serum TRAP5b, RANKL-treated vs control cohort” value was found to be 1.6 fold.
